By EC50 is commonly meant the concentration that produces a half-maximal response. Low values mean an effect from little substance, high ones a need for much substance. The CC50 is the concentration at which the toxic effect on the cells reaches its halfway point. Read a high CC50 as better tolerance by the cells.

In series [1] the test system is Human immunodeficiency virus 1. In words: Antiviral activity against HIV-1 NL4-3 infected in MT4 cells assessed inhibition of viral replication measured on day 4 postinfection by ELISA. In kind it is functional, organism-based. The settings on record: Human immunodeficiency virus 1, NL4-3, MT4, 96 h. The method in brief:
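MT4 cells infected with HIV-1 NL4-3 at MOI 0.001 in presence of graded compound concentrations; fresh compound-containing medium added 48 h post-infection to sustain growth. Viral replication read on day 4 by p24 ELISA; EC50 = concentration giving 50% inhibition of replication.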

A short description of series [2]: Cytotoxicity against human MT4 cells by cell-titer Glo assay. The format is cell-based. The method in brief: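 MT4 cells cultured in parallel with antiviral cultures; viability read by luminescent ATP quantitation (CellTiter-Glo). CC50 = concentration reducing viability by 50%.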

As for `C=C(CC(F)(F)F)[C@@H]1CC[C@]2(C(=O)O)CC[C@]3(C)[C@H](CC[C@@H]4[C@@]5(C)CC[C@H](OC(=O)CC(C)(C)C(=O)O)C(C)(C)[C@@H]5CC[C@]43C)[C@@H]12`, a half-maximal effect in series [1] (EC50) was put at 0.097 µM. The compound further displayed a CC50 in series [2] greater than 6 µM.

`C=C(C)[C@@H]1CC[C@]2(C(=O)OCC3CCC(F)(F)CC3)CC[C@]3(C)[C@H](CC[C@@H]4[C@@]5(C)CC[C@H](OC(=O)CC(C)(C)C(=O)O)C(C)(C)[C@@H]5CC[C@]43C)[C@@H]12`: in series [1], the EC50 was determined as 0.31 µM. Also, in series [2], the half-maximal cytotoxic concentration (CC50) is greater than 6 µM.

`C=C(C)[C@@H]1CC[C@]2(C(=O)OCCc3cccc(C(F)(F)F)c3)CC[C@]3(C)[C@H](CC[C@@H]4[C@@]5(C)CC[C@H](OC(=O)CC(C)(C)C(=O)O)C(C)(C)[C@@H]5CC[C@]43C)[C@@H]12` came in with a half-maximal effective concentration (EC50) in series [1] of 3 µM. The CC50 in series [2] was greater than 5 µM.

Compound `C=C(C)[C@@H]1CC[C@]2(C(=O)O)CC[C@]3(C)[C@H](CC[C@@H]4[C@@]5(C)C[C@@H](F)[C@H](OC(=O)CC(C)(C)C(=O)O)C(C)(C)[C@@H]5CC[C@]43C)[C@@H]12` yielded an EC50 in series [1] greater than 17 µM. The CC50 in series [2] is greater than 17 µM.

`C=C(C)[C@@H]1CC[C@]2(C(=O)O)CC[C@]3(C)[C@H](CC[C@@H]4[C@@]5(C)CC[C@H](OC(=O)C(F)(F)C(F)(F)C(F)(F)C(=O)O)C(C)(C)[C@@H]5CC[C@]43C)[C@@H]12` displayed an EC50 in series [1] greater than 6 µM. Besides, the CC50 in series [2] was greater than 6 µM.

`C=C(C)[C@@H]1CC[C@]2(C(=O)OCCC3CC3)CC[C@]3(C)[C@H](CC[C@@H]4[C@@]5(C)C[C@@H](F)[C@H](OC(=O)CC(C)(C)C(=O)O)C(C)(C)[C@@H]5CC[C@]43C)[C@@H]12` displayed a concentration for a half-maximal effect (EC50) in series [1] of 1.1 µM. Also, the CC50 in series [2] was greater than 6 µM.

For the compound `C=C(C)[C@@H]1CC[C@]2(C(=O)OC)CC[C@]3(C)[C@H](CC[C@@H]4[C@@]5(C)C[C@@H](C(F)(F)F)[C@H](OC(=O)CC(C)(C)C(=O)O)C(C)(C)[C@@H]5CC[C@]43C)[C@@H]12`, the EC50 in series [1] was greater than 6 µM. This compound also had a CC50 in series [2] greater than 6 µM.

In turn, `C=C(C)[C@@H]1CC[C@]2(C(=O)OC)CC[C@]3(C)[C@H](CC[C@@H]4[C@@]5(C)C[C@@H](F)[C@H](OC(=O)CC(C)(C)C(=O)O)C(C)(C)[C@@H]5CC[C@]43C)[C@@H]12` returned a concentration for a half-maximal effect (EC50) in series [1] greater than 16 µM. This compound also gave a cytotoxic concentration (CC50) in series [2] greater than 16 µM.

Consider `C=C(C)[C@@H]1CC[C@]2(C(=O)O)CC[C@]3(C)[C@H](CC[C@@H]4[C@@]5(C)CC[C@H](OC(=O)C(F)(F)C(F)(F)C(=O)O)C(C)(C)[C@@H]5CC[C@]43C)[C@@H]12`, for which, in series [1], the EC50 was greater than 6 µM. Besides, the CC50 in series [2] is greater than 6 µM.

For the compound `C=C(C)[C@@H]1CC[C@]2(C(=O)O)CC[C@]3(C)[C@H](CC[C@@H]4[C@@]5(C)CC[C@H](OC(=O)CC(C)(C)C(=O)O)C(C)(C)[C@@H]5CC[C@]43C)[C@@H]12` [BEVIRIMAT], the concentration giving a half-maximal response (EC50) in series [1] was determined as 0.075 µM. The compound also displayed a cytotoxic concentration (CC50) in series [2] greater than 17 µM.

The values are drawn from ChEMBL document CHEMBL3739279, “Fluorinated betulinic acid derivatives and evaluation of their anti-HIV activity” (Bioorg Med Chem Lett, 2016).
